Here are results for 33 molecules from ChEMBL document CHEMBL2321834 (J Med Chem, 2013).

Calls of active or inactive are those of the source. The rule behind the calls is not given here.

Test [1] addresses T1, 17-beta-hydroxysteroid dehydrogenase type 1 (Homo sapiens) (UniProt P14061).
T1 sequence (whole entry): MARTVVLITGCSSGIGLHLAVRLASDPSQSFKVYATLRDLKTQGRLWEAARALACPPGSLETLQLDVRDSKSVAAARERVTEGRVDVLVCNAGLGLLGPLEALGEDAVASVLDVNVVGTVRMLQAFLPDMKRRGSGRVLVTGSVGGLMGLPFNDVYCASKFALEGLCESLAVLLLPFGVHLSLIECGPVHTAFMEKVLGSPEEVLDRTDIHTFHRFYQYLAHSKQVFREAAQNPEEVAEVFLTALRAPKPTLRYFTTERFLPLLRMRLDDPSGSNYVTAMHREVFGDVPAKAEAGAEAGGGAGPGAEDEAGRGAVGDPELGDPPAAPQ
The settings on record: at 1 µM.

Test [2] deals with T2, 17-beta-hydroxysteroid dehydrogenase type 2 (Homo sapiens) (UniProt P37059).
T2 sequence (whole entry): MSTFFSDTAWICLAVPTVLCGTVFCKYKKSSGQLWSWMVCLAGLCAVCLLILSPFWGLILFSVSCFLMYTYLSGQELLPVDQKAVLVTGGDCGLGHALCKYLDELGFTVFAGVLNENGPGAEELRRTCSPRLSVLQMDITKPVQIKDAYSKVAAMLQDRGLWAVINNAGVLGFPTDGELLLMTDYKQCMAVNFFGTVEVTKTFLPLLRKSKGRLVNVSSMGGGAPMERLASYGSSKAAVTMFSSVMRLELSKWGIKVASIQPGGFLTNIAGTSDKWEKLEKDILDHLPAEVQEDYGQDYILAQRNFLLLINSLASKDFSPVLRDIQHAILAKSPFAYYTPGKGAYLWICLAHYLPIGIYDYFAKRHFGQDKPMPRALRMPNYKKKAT
The settings on record: Placenta, Microsomal, at 1 µM.

The target in test [3] is T3, Estrogen receptor (Homo sapiens) (UniProt P03372).
T3 sequence (whole entry): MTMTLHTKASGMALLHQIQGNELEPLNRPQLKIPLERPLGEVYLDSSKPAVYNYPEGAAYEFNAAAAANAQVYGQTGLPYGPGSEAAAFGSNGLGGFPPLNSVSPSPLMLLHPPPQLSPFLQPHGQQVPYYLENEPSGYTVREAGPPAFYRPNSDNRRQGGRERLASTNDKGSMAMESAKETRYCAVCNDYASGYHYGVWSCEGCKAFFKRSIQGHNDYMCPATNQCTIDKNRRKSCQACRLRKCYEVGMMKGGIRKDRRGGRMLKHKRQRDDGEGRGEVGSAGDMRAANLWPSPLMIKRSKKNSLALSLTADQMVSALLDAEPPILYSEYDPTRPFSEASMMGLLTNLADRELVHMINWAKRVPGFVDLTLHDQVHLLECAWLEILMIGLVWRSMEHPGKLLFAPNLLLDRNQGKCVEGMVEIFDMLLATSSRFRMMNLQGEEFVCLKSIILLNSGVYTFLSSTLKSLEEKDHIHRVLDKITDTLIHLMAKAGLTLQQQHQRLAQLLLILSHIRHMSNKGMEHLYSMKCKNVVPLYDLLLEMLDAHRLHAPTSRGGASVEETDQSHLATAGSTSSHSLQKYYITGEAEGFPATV
The experiment in a line: Displacement of [3H]E2 from human recombinant ERalpha after 1 hr by scintillation counting analysis relative to E2. A digest of the protocol:
(§1)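 Competitive binding assay against ERα and ERβ, with E2 as internal reference.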
Background: Loss of bound radioactivity is the signal in a displacement assay; it reports binding, not function.

The species named for test [4] is Homo sapiens. The experiment in a line: Selectivity ratio of IC50 for 17beta-HSD1 in human placental microsomal fraction to IC50 for 17beta-HSD2 in human placental microsomal fraction. It counts as microsomes. The settings on record: Microsome.
Test [5] has as its target Estrogen receptor beta (Homo sapiens) (UniProt Q92731). Kind of test: Displacement of [3H]E2 from human recombinant ERbeta after 1 hr by scintillation counting analysis relative to E2. In outline:
as §1

For test [6], the target named is T4, 17-beta-hydroxysteroid dehydrogenase type 2 (Homo sapiens, UniProt P37059).
T4 sequence (P37059 whole entry): T2 sequence (whole entry)
The experiment in a line: Inhibition of 17beta-HSD2 (unknown origin). In outline:
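Microsomal fraction of human placenta as enzyme source, incubated with tritiated E2, cofactor and inhibitor. Substrate and product separated by HPLC to give percent inhibition. IC50 determined for selected compounds.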

Test [7] has as its target T5, Peroxisomal multifunctional enzyme type 2 (Homo sapiens) (UniProt P51659).
T5 sequence (whole entry): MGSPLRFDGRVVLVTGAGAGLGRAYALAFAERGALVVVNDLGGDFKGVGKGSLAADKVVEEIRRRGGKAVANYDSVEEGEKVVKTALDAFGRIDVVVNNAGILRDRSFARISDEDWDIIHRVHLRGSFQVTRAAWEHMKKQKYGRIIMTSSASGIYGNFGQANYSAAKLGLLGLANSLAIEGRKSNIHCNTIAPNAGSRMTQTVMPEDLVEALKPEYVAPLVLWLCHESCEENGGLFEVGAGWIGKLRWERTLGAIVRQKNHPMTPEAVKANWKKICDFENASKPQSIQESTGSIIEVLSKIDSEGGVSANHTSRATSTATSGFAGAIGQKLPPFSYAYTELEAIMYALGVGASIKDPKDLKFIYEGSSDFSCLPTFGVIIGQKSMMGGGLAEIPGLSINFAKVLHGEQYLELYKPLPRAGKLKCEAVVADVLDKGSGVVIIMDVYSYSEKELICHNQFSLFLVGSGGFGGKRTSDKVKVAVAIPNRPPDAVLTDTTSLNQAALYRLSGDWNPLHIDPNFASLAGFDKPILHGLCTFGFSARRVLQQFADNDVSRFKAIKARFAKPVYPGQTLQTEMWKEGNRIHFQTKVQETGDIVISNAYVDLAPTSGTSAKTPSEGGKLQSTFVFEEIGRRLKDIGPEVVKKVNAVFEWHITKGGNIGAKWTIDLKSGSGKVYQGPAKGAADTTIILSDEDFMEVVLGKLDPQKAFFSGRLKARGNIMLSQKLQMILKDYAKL
The experiment in a line: Inhibition of human recombinant 17beta-HSD4 SDR domain expressed in Escherichia coli using [6,7-3H]E2 as substrate at 1 uM by scintillation counting analysis.

Test [8] addresses T6, Aldo-keto reductase family 1 member C3 (Homo sapiens) (UniProt P42330).
T6 sequence (whole entry): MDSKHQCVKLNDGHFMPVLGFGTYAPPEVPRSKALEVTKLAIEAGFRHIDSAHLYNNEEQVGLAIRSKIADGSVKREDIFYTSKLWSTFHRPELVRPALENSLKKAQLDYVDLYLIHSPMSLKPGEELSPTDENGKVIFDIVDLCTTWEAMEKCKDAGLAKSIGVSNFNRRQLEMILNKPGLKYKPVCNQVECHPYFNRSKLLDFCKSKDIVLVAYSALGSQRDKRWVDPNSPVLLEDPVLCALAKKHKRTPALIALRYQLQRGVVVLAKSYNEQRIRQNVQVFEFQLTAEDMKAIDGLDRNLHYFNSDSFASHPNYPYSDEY
The experiment in a line: Inhibition of human recombinant 17beta-HSD5 expressed in Escherichia coli using [1,2,6,7-3H]A-dione as substrate at 1 uM by scintillation counting analysis.

Estrogen receptor beta (Homo sapiens), sequence (Q92731 whole entry): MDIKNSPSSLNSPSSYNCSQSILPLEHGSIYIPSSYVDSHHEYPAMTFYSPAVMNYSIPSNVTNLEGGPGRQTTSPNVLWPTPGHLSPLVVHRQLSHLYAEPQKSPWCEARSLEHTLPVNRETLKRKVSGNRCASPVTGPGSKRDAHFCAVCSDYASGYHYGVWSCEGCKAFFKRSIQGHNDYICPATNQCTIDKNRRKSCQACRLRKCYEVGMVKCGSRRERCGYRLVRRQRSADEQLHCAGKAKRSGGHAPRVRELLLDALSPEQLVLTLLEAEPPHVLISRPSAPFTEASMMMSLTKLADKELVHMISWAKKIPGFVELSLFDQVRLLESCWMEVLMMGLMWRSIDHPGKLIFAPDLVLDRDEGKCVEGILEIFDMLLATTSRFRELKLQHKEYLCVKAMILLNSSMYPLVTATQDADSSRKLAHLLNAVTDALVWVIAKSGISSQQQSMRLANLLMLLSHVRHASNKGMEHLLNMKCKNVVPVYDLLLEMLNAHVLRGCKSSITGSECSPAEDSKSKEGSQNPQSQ

The inhibition is how much of the control response was suppressed. With `COc1cccc(CCN(C)C(=O)c2ccc(-c3ccccc3)s2)c1`, the inhibition turned out to be 11% in test [1] and 18% in test [2].

Turning to `COc1ccc(N(C)C(=O)c2ccc(-c3cccc(OC)c3F)s2)cc1`, the inhibition in test [1] worked out at 18%; in test [2], 49%.

Take `COc1cccc(-c2ccc(C(=O)N(C)c3cccc(C)c3)s2)c1`: the RBA in test [3] and in test [5] was under 0.1% throughout. In addition, the inhibition in test [1] is under 10%; in test [2], 87%. Besides, the Ratio IC50 in test [4] was 55.

Consider `CN(CCc1cccc(O)c1)C(=O)c1ccc(-c2cccc(O)c2)s1`, for which the results for the inhibition in test [1] and in test [2] were 23% and 37%, respectively.

Consider `COc1cccc(N(C)C(=O)c2ccc(-c3cccc(C)c3F)s2)c1`, for which the RBA in test [3] and in test [5] was under 0.1% in each case.

Regarding `CN(Cc1cccc(O)c1)C(=O)c1ccc(-c2cccc(O)c2)s1`, the inhibition in test [1] was 21%; in test [2], 70%. Also, the Ratio IC50 in test [4] was 14.

Regarding `CN(Cc1cccc(O)c1)C(=O)c1ccc(-c2ccccc2O)s1`, the inhibition stood at 16% in test [1] and 83% in test [2].

As for `COc1cccc(CCN(C)C(=O)c2ccc(-c3cccc(F)c3)s2)c1`, the inhibition in test [1] and in test [2] was under 10% throughout.

For orientation: IC50 means the concentration at which inhibition is half-maximal. In turn, `Cn1nc(-c2cccc(O)c2)nc1-c1ccc(-c2cccc(O)c2)cc1` yielded an IC50 in test [6] of 1400 nM.

As to `CN(CCc1cccc(O)c1)C(=O)c1ccc(-c2cccc(F)c2)s1`, the inhibition in test [1] is 12%; in test [2] it was 17%.

As to `COc1cccc(N(C)C(=O)c2ccc(-c3ccccc3)s2)c1`, the RBA in test [3] and in test [5] was under 0.1% each time. Further, the inhibition in test [1] came out at 24%; in test [2], 82%. In addition, in test [4], the Ratio IC50 is 21.

Take `Cc1cccc(N(C)C(=O)c2ccc(-c3cccc(O)c3)s2)c1`: the RBA in test [3] and in test [5] was under 0.1% throughout. Also, the inhibition came to 24% in test [1] and 71% in test [2]. For the same molecule, in test [4], the Ratio IC50 is 11.

Regarding `COc1cccc(-c2cccc(C(=O)N(C)c3cccc(OC)c3)c2)c1`, the inhibition was under 10% in test [1] and 64% in test [2].

Consider `COc1cccc(-c2ccc(C(=O)N(C)c3cccc(OC)c3)s2)c1`, for which the RBA in test [3] and in test [5] was under 0.1% each time.

For `COc1cccc(-c2ccc(C(=O)N(C)c3cccc(-c4ccccc4)c3)s2)c1`, the RBA in test [3] and in test [5] was under 0.1% in each case. In addition, the inhibition in test [1] amounted to 50%; in test [2] it was 83%. Moreover, in test [4], the Ratio IC50 is 8.

Take `CN1C(=O)C[C@@H](c2ccccc2)[C@H]1[C@H](O)c1ccc(-c2cccnc2)s1`: in test [7], the inhibition entry is “inactive”. Also, the inhibition in test [8] was determined as 88%.

Consider `COc1cccc(-c2ccc(C(=O)N(C)c3cccc(C)c3)s2)c1F`, for which the RBA in test [3] and in test [5] was under 0.1% in each case.

For `COc1cccc(CN(C)C(=O)c2ccc(-c3cccc(OC)c3)s2)c1`, the inhibition in test [1] was under 10%; in test [2], 63%.

Regarding `COc1cccc(N(C)C(=O)c2ccc(-c3cccc(C)c3)s2)c1`, the RBA in test [3] and in test [5] was under 0.1% throughout.

Regarding `COc1ccc(-c2ccc(C(=O)N(C)c3cccc(OC)c3)s2)cc1`, the RBA in test [3] and in test [5] was under 0.1% each time.

For `CN(CCc1cccc(O)c1)C(=O)c1ccc(-c2ccccc2)s1`, the results for the inhibition in test [1] and in test [2] were under 10% and 11%, respectively.

Turning to `COc1cccc(CN(C)C(=O)c2ccc(-c3ccc(C#N)cc3)s2)c1`, the inhibition in test [1] and in test [2] was under 10% each time.

In turn, `C[C@]12CC[C@@H]3c4ccc(O)cc4CC[C@H]3[C@@H]1CC[C@@]21CCCC(=O)O1` came in with an IC50 in test [6] of 34 nM.

As for `CN(Cc1cccc(O)c1)C(=O)c1cccc(-c2cccc(O)c2)c1`, the inhibition in test [1] was 10%; in test [2] it was 60%.

With `COc1cccc(CCN(C)C(=O)c2ccc(-c3cccc(OC)c3)s2)c1`, the inhibition was under 10% in test [1] and 31% in test [2].

For the molecule `COc1ccc(-c2cccc(C(=O)N(C)Cc3cccc(OC)c3)c2)cc1`, the inhibition in test [1] is under 10%; in test [2], 13%.

In test [1], `COc1cccc(CN(C)C(=O)c2ccc(-c3ccccc3OC)s2)c1` gave an inhibition of under 10%.

Regarding `CN(Cc1cccc(O)c1)C(=O)c1ccc(-c2cccc(F)c2)s1`, the inhibition in test [1] was found to be 20%; in test [2], 71%.

In the case of `COc1cccc(N(C)C(=O)c2ccc(-c3c(F)ccc(OC)c3F)s2)c1`, the RBA in test [3] and in test [5] was under 0.1% in each case.

Take `COc1cccc(-c2ccc(C(=O)N(C)c3cccc(C(F)(F)F)c3)s2)c1`: the RBA in test [3] and in test [5] was under 0.1% throughout. The inhibition in test [1] is 13%; in test [2], 75%. For the same molecule, in test [4], the Ratio IC50 is 17.

On to `COc1cccc(N(C)C(=O)c2ccc(-c3ccc(OC)cc3OC)s2)c1`, for which the RBA in test [3] and in test [5] was under 0.1% throughout. Also, the values for the inhibition in test [1] and in test [2] were 30% and 77%, respectively. Also, in test [4], the Ratio IC50 was found to be 6.

For the molecule `COc1cccc(N(C)C(=O)c2ccc(-c3cccc(SC)c3)s2)c1`, the RBA in test [3] and in test [5] was under 0.1% each time.

Consider `COc1cccc(N(C)C(=O)c2ccc(-c3ccc(F)c(OC)c3)s2)c1`, for which the inhibition in test [1] was 17%; in test [2] it was 66%.
